Laboratory results reported in ChEMBL document CHEMBL4024777, “Discovery of LY3104607: A Potent and Selective G Protein-Coupled Receptor 40 (GPR40) Agonist with Optimized Pharmacokinetic Properties to Support Once Daily Oral Treatment in Patients with Type 2 Diabetes Mellitus” (J Med Chem, 2018).
Values after ≈ are worked out from the molar mass of the structure shown. Active and inactive are the calls of the source. The rule behind the calls is not given here.

Key:
[1] = Tmax in Beagle dog at 30 mg/kg, po; assay type: ADME, organism-based, Canis lupus familiaris; conditions: in vivo
Method in brief: (§1)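 Dogs dosed orally at 30, 100 or 300 mg/kg, N = 2 per dose.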

[2] = Cmax in Sprague-Dawley rat at 10 mg/kg, po; assay type: ADME, organism-based; design: dose 10 mg/kg, route oral; conditions: in vivo
[3] = AUC (0 to 24 hrs) in Sprague-Dawley rat at 100 mg/kg, po; assay type: ADME, organism-based; design: dose 100 mg/kg, time < 24 hr, route oral; conditions: in vivo
[4] = test system: Rattus norvegicus; assay: Toxicity in Zucker fa/fa rat assessed as change in body weight at 1 to 10 mg/kg, po; assay type: organism-based; conditions: in vivo
Method in brief: (§2)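 Male Zucker fa/fa rats, 10 weeks old, given daily oral doses of 1, 3 or 10 mg/kg for 21 days. Body weight and food consumption tracked, with a reference agonist as positive control.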

[5] = target: T1, Peroxisome proliferator-activated receptor gamma (Homo sapiens) (UniProt P37231); assay: Agonist activity at […] human PPARgamma expressed in African green monkey CV1 cells up to 30 uM after 24 hrs by luciferase reporter gene assay; assay type: cell-based
T1 sequence (whole entry): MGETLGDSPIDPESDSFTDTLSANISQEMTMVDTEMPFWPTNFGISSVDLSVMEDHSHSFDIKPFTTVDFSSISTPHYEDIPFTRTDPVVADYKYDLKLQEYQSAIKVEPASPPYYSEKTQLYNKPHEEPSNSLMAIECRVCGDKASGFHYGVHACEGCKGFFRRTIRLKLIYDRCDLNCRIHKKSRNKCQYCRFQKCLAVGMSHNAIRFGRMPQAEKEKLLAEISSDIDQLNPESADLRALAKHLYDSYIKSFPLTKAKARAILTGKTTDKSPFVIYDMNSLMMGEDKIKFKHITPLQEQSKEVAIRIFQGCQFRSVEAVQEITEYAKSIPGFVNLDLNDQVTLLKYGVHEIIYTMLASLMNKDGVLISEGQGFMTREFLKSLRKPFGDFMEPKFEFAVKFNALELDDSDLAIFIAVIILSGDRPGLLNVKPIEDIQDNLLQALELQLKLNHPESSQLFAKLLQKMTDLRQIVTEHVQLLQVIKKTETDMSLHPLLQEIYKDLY
Method in brief: (§3)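 PPAR alpha, delta and gamma binding and functional activity were each tested at concentrations up to 30 µM.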

[6] = Cmax in Sprague-Dawley rat at 1 mg/kg, po; assay type: ADME, organism-based; design: dose 1 mg/kg, route oral; conditions: in vivo
[7] = Oral bioavailability in Beagle dog at 3 mg/kg; assay type: ADME, organism-based, Canis lupus familiaris; conditions: in vivo
Method in brief: (§4)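 Fasted dogs dosed orally at 3 mg/kg. […] Bioavailability is derived relative to the 1 mg/kg IV dose.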

[8] = Tmax in Sprague-Dawley rat at 100 mg/kg, po; assay type: ADME, organism-based; conditions: in vivo
[9] = Tmax in Beagle dog at 100 mg/kg, po; assay type: ADME, organism-based, Canis lupus familiaris; conditions: in vivo; method in brief: as §1
[10] = Drug metabolism in dog hepatocytes assessed as metabolite-B formation; assay type: ADME, cell-based, Canis lupus familiaris, Hepatocyte
[11] = Tmax in Beagle dog at 3 mg/kg, po; assay type: ADME, organism-based, Canis lupus familiaris; conditions: in vivo; method in brief: as §4
[12] = target: T2, Peroxisome proliferator-activated receptor alpha (Homo sapiens) (UniProt Q07869); assay: Agonist activity at GAL4-fused human PPARalpha expressed in African green monkey CV1 cells up to 30 uM after 24 hrs by luciferase reporter gene assay; assay type: cell-based; method in brief: as §3
T2 sequence (whole entry): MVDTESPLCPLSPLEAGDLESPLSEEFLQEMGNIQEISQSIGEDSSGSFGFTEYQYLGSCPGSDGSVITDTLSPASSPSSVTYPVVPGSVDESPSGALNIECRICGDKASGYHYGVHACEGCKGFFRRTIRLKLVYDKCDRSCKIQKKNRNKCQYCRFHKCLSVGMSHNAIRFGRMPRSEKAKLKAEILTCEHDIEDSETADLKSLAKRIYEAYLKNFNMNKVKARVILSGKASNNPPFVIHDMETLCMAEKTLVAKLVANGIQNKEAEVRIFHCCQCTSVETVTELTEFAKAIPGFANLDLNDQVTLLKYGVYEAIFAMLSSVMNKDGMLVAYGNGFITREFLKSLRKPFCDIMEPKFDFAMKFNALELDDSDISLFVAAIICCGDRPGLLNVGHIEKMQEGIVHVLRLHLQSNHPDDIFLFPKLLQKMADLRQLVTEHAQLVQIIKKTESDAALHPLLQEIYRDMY

[13] = Tmax in Sprague-Dawley rat at 500 mg/kg, po; assay type: ADME, organism-based; conditions: in vivo
[14] = test system: Rattus norvegicus; assay: Toxicity in Zucker fa/fa rat assessed as alteration in food consumption at 1 to 10 mg/kg, po; assay type: organism-based; conditions: in vivo; method in brief: as §2
[15] = Cmax in Beagle dog at 30 mg/kg, po; assay type: ADME, organism-based, Canis lupus familiaris; design: dose 30 mg/kg, route oral; conditions: in vivo
[16] = Cmax in Sprague-Dawley rat at 500 mg/kg, po; assay type: ADME, organism-based; design: dose 500 mg/kg, route oral; conditions: in vivo
[17] = Clearance in Beagle dog at 1 mg/kg, iv; assay type: ADME, organism-based, Canis lupus familiaris; conditions: in vivo
[18] = AUC (0 to 24 hrs) in Beagle dog at 30 mg/kg, po; assay type: ADME, organism-based, Canis lupus familiaris; design: dose 30 mg/kg, time < 24 hr, route oral; conditions: in vivo
[19] = Aqueous solubility of the compound at pH 7.4; assay type: physicochemical
Method in brief: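 Solubility was measured by DMSO/aqueous precipitation at pH 7.4 and reported as the last soluble concentration.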

[20] = Intrinsic clearance in human microsomes; assay type: ADME, Microsome
[21] = AUC (0 to 24 hrs) in Beagle dog at 100 mg/kg, po; assay type: ADME, organism-based, Canis lupus familiaris; design: time < 24 hr, dose 100 mg/kg, route oral; conditions: in vivo
[22] = Dissociation constant, pKa of the compound; assay type: physicochemical
[23] = Half life in Beagle dog at 1 mg/kg, iv; assay type: ADME, organism-based, Canis lupus familiaris; conditions: in vivo
[24] = target: Free fatty acid receptor 1 (Rattus norvegicus) (UniProt Q8K3T4); assay: Agonist activity at GPR40 in Sprague-Dawley rat islets assessed as glucose-stimulated insulin secretion levels at 3 uM in presence of 11.2 mM glucose by ELISA (reference value: 6.24 ng/ml)
[25] = Oral bioavailability in Sprague-Dawley rat at 1 mg/kg; assay type: ADME, organism-based; conditions: in vivo
Method in brief: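 Fasted rats given oral doses of 1 mg/kg. […] Bioavailability is calculated against the 1 mg/kg IV group.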

[26] = Solubility of the compound in pH 8.1 buffer; assay type: physicochemical
[27] = target: Voltage-gated inwardly rectifying potassium channel KCNH2 (Homo sapiens, UniProt Q12809); assay: Inhibition of human ERG at 100 uM
[28] = target: Cytochrome P450 2D6 (Homo sapiens, UniProt P10635); assay: Inhibition of human CYP2D6; assay type: ADME
[29] = target: Free fatty acid receptor 1 (Rattus norvegicus) (UniProt Q8K3T4); assay: Agonist activity at GPR40 in Sprague-Dawley rat islets assessed as glucose-stimulated insulin secretion levels at 10 uM in presence of 11.2 mM glucose by ELISA (reference value: 6.24 ng/ml)
[30] = Drug metabolism in rat hepatocytes assessed as metabolite-A formation; assay type: ADME, cell-based, Hepatocyte
[31] = Tmax in Beagle dog at 300 mg/kg, po; assay type: ADME, organism-based, Canis lupus familiaris; conditions: in vivo; method in brief: as §1
[32] = Half life in Sprague-Dawley rat at 1 mg/kg, iv; assay type: ADME, organism-based; conditions: in vivo
[33] = AUC (0 to 24 hrs) in Beagle dog at 300 mg/kg, po; assay type: ADME, organism-based, Canis lupus familiaris; design: time < 24 hr, dose 300 mg/kg, route oral; conditions: in vivo
[34] = AUC (0 to 24 hrs) in Sprague-Dawley rat at 1 mg/kg, iv; assay type: ADME, organism-based; design: dose 1 mg/kg, time < 24 hr, route intravenous; conditions: in vivo

Sequence of Free fatty acid receptor 1 (Rattus norvegicus) (Q8K3T4 whole entry): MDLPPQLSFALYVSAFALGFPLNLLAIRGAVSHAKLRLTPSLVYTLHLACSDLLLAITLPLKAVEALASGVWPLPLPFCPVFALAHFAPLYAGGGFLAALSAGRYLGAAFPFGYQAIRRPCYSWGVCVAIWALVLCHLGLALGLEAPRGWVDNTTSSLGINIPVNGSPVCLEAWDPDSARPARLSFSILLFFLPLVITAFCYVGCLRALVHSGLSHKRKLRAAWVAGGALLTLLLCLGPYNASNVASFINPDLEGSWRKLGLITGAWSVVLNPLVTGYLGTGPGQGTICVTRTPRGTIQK
Sequence of Voltage-gated inwardly rectifying potassium channel KCNH2 (Q12809 whole entry): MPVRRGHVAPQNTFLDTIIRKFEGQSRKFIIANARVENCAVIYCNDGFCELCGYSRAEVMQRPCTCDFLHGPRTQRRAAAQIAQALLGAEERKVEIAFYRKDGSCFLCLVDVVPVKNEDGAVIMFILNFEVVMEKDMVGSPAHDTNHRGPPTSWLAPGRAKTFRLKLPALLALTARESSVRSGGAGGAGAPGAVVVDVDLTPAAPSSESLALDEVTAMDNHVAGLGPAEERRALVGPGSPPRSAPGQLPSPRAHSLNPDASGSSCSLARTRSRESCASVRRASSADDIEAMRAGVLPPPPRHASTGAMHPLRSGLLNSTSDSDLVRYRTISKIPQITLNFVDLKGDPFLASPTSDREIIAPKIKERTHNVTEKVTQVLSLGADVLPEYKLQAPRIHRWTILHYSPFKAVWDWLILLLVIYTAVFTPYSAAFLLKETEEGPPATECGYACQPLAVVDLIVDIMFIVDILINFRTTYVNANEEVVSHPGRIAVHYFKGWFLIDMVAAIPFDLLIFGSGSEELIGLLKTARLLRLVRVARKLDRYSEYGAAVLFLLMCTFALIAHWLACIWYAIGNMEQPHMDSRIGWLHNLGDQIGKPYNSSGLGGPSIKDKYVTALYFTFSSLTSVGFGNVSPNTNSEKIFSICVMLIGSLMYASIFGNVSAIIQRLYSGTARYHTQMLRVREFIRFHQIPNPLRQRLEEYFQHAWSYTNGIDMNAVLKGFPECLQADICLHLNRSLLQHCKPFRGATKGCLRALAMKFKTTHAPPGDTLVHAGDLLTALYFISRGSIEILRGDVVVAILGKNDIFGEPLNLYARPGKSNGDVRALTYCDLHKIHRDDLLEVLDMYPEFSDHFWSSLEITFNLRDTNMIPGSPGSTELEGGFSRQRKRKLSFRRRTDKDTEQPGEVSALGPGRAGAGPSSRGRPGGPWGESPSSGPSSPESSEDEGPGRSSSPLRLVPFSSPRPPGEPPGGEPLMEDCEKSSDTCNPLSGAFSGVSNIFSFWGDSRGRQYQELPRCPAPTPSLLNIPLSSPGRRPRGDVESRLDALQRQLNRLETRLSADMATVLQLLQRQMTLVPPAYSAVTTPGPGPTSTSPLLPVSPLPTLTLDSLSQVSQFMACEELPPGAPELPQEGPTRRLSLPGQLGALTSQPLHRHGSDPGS
Sequence of Cytochrome P450 2D6 (P10635 whole entry): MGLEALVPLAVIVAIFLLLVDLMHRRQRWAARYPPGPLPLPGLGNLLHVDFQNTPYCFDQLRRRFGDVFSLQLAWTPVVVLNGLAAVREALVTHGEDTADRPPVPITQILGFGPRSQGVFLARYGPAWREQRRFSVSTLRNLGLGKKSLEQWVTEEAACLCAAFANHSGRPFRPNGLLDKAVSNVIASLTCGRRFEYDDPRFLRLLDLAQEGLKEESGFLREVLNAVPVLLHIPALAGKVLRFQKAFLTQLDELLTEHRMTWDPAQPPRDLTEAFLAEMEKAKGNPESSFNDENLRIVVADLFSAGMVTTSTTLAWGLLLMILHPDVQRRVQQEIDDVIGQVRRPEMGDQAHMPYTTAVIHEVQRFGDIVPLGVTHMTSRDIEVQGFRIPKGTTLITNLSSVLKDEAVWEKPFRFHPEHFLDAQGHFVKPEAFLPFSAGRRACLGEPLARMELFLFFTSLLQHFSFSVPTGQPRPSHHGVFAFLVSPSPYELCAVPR

SMILES: CC#C[C@@H](CC(=O)O)c1ccc(OCc2ccc3nc(-c4c(C)cccc4C)nn3c2)cc1
- Tmax [1]: 2 h
- Cmax [2]: 23.7 µg/mL
- AUC(0-t) at 24 h [3]: 2870 µg·h/mL
- Activity [4]: Non-Toxic
- Activity [5]: inactive
- Cmax [6]: 3.38 µg/mL
- bioavailability [7]: 83%
- Tmax [8]: 5.3 h
- Tmax [9]: 3 h
- Drug metabolism [10]: Metabolite_Detected
- Tmax [11]: 0.67 h
- Activity [12]: inactive
- Tmax [13]: 6.7 h
- Activity [14]: Non-Toxic
- Cmax [15]: 126 µg/mL
- Cmax [16]: 281 µg/mL
- clearance [17]: 0.601 mL/min/kg
- AUC(0-t) at 24 h [18]: 120 µg·h/mL
- solubility [19]: > 100 µM
- K [20]: < 0.0009 h⁻¹
- AUC(0-t) at 24 h [21]: 3320 µg·h/mL
- pKa [22]: 4.3
- half-life [23]: 6.53 h
- Activity [24]: 20.2 ng/mL
- bioavailability [25]: 93%
- solubility [26]: 173 µg/mL (≈ 394 µM)
- inhibition (INH) [27]: Not Active
- IC50 [28]: > 60 µM
- Activity [29]: 19.4 ng/mL
- Drug metabolism [30]: Metabolite_Detected
- Tmax [31]: 6 h
- half-life [32]: 3.98 h
- AUC(0-t) at 24 h [33]: 4010 µg·h/mL
- AUC(0-t) at 24 h [34]: 12.7 µg·h/mL
